Legend:
Rattus norvegicus [1] = species on record: Rattus norvegicus; assay: Delayed Type hypersensitivity (DTH) is measured by increase in ear thickness 24 hours after antigen injection into pinna 10e-3; type: functional
Rattus norvegicus [2] = assay: Compound was tested for intestinal ulcerogenic effect in rats, activity expressed as lesion score at a dose of 100 mg/kg; type: functional
In short: (§1)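 Normal fed rats were gavaged once daily for three consecutive days at 10–300 mg/kg and killed 24 h after the last dose. Intestines were examined for ulcers, recording incidence per group of 8 and a lesion score (±SE).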

Rattus norvegicus [3] = assay: Compound was tested for intestinal ulcerogenic effect in rats, activity expressed as lesion score at a dose of 10 mg/kg; type: functional; in short: as §1
Rattus norvegicus [4] = assay: Compound was tested for intestinal ulcerogenic effect in rats at a dose of 100 mg/kg; type: functional; in short: as §1
Rattus norvegicus [5] = assay: Compound was tested for intestinal ulcerogenic effect in rats at a dose of 10 mg/kg; type: functional; in short: as §1
Rattus norvegicus [6] = assay: Compound was tested for intestinal ulcerogenic effect in rats, activity expressed as ulcer incidence at a dose of 100 mg/kg; type: functional; in short: as §1
Rattus norvegicus [7] = assay: Compound was tested for intestinal ulcerogenic effect in rats, activity expressed as ulcer incidence at a dose of 10 mg/kg; type: functional; in short: as §1
Rattus norvegicus [8] = assay: Compound was tested for intestinal ulcerogenic effect in rats, activity expressed as ulcer incidence at a dose of 300 mg/kg; type: functional; in short: as §1
Rattus norvegicus [9] = assay: Compound was tested in vivo against chronic adjuvant arthritic rat by prophylactic inhibition 1 degree paw. Relative potency with respect to (8-Benzyl-5-hydroxy-1,3-dimethyl-6-propyl-1H,8H-1,3,4b,8,9-pentaaza-fluorene-2,4,7-trione); type: functional
Rattus norvegicus [10] = assay: Compound was tested in vivo for antiinflammatory activity against chronic adjuvant arthritic rat by therapeutic inhibition 1 degree paw after peroral administration of 18 mg/kg of dose; type: functional; settings: route oral
Rattus norvegicus [11] = assay: Compound was tested for gastric ulcerogenic effect in rats, activity expressed as lesion length at a dose of 30 mg/kg
Rattus norvegicus [12] = assay: Compound was tested for gastric ulcerogenic effect in rats, activity expressed as lesion length at a dose of 300 mg/kg
[13] = Plasma level data at a dose of 20 mg/kg, iv after 0.25 hr; type: ADME, organism-based; design: dose 20 mg/kg, route intravenous; settings: read-out: Plasma level
In short: (§2)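 Male Lewis rats get a single iv or oral dose of the sodium salt, suspended in 0.4% (w/v) methyl cellulose. Plasma drug levels are measured by HPLC at the timed points and given as mean ± SD, n = 3.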

[14] = Plasma level data at a dose of 20 mg/kg, iv after 0.5 hr; type: ADME, organism-based; design: dose 20 mg/kg, route intravenous; settings: read-out: Plasma level; in short: as §2
[15] = Plasma level data at a dose of 20 mg/kg, iv after 12 hr; type: ADME, organism-based; design: dose 20 mg/kg, route intravenous; settings: read-out: Plasma level; in short: as §2
[16] = Plasma level data at a dose of 20 mg/kg, iv after 6 hr; type: ADME, organism-based; design: dose 20 mg/kg, route intravenous; settings: read-out: Plasma level; in short: as §2
[17] = Plasma level data at a dose of 20 mg/kg, po after 0.25 hr; type: ADME, organism-based; design: dose 20 mg/kg, route oral; settings: read-out: Plasma level; in short: as §2
[18] = Plasma level data at a dose of 20mg/kg, po after 0.5 hr; type: ADME, organism-based; settings: read-out: Plasma level; in short: as §2
[19] = Plasma level data at a dose of 20mg/kg, po after 6 hr; type: ADME, organism-based; settings: read-out: Plasma level; in short: as §2
[20] = Plasma level data at a dose of 20 mg/kg, po after 12 hr; type: ADME, organism-based; design: dose 20 mg/kg, route oral; settings: read-out: Plasma level; in short: as §2
Rattus norvegicus [21] = species on record: Rattus norvegicus; assay: Delayed Type hypersensitivity (DTH) is measured by increase in ear thickness 24 hours after antigen injection into pinna; type: functional
Rattus norvegicus [22] = assay: compound was tested for antiinflammatory activity against collagen II arthritis in rats, activity% inhibition in injected paw edema; type: functional
In short: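 Arthritis induced in rats by injection of bovine articular cartilage type II collagen (dissolved in 0.01 M AcOH, dialysed against saline) mixed 1:1 with incomplete Freund's adjuvant. Paw inflammation checked weekly for 7 weeks. Inhibition = [Δpaw vol(collagen) − Δpaw vol(collagen + drug)]/[Δpaw vol(collagen) − Δpaw vol(ICFA control)] × 100. Bone damage scored by lateral-projection radiography; p ≤ 0.05 by Student's t-test.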

[23] = Plasma level data at a dose of 36 mg/kg, iv after 0.25 hr; type: ADME, organism-based; design: dose 36 mg/kg, route intravenous; settings: read-out: Plasma level; in short: as §2
[24] = Plasma level data at a dose of 36 mg/kg, iv after 0.5 hr; type: ADME, organism-based; design: dose 36 mg/kg, route intravenous; settings: read-out: Plasma level; in short: as §2
[25] = Plasma level data at a dose of 36 mg/kg, iv after 12 hr; type: ADME, organism-based; design: dose 36 mg/kg, route intravenous; settings: read-out: Plasma level; in short: as §2
[26] = Plasma level data at a dose of 36 mg/kg, iv after 1 hr; type: ADME, organism-based; design: dose 36 mg/kg, route intravenous; settings: read-out: Plasma level; in short: as §2
[27] = Plasma level data at a dose of 36 mg/kg, iv after 2 hr; type: ADME, organism-based; design: dose 36 mg/kg, route intravenous; settings: read-out: Plasma level; in short: as §2
[28] = Plasma level data at a dose of 36 mg/kg, iv after 4 hr; type: ADME, organism-based; design: dose 36 mg/kg, route intravenous; settings: read-out: Plasma level; in short: as §2
[29] = Plasma level data at a dose of 36 mg/kg, iv after 6 hr; type: ADME, organism-based; design: dose 36 mg/kg, route intravenous; settings: read-out: Plasma level; in short: as §2
[30] = Plasma level data at a dose of 36 mg/kg, po after 0.25 hr; type: ADME, organism-based; design: dose 36 mg/kg, route oral; settings: read-out: Plasma level; in short: as §2
[31] = Plasma level data at a dose of 36 mg/kg, po after 0.5 hr; type: ADME, organism-based; design: dose 36 mg/kg, route oral; settings: read-out: Plasma level; in short: as §2
[32] = Plasma level data at a dose of 36 mg/kg, po after 12 hr; type: ADME, organism-based; design: dose 36 mg/kg, route oral; settings: read-out: Plasma level
In short: (§3)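 Male Lewis rats given a single po dose of the sodium salt suspended in 0.4% (w/v) methyl cellulose. Plasma drug levels measured by HPLC at set times up to 12 h; values are mean ± SD, n = 3.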

[33] = Plasma level data at a dose of 36 mg/kg, po after 4 hr; type: ADME, organism-based; design: dose 36 mg/kg, route oral; settings: read-out: Plasma level; in short: as §3
[34] = Plasma level data at a dose of 36 mg/kg, po after 6 hr; type: ADME, organism-based; design: dose 36 mg/kg, route oral; settings: read-out: Plasma level; in short: as §3
Rattus norvegicus [35] = species on record: Rattus norvegicus; assay: Delayed Type hypersensitivity (DTH) is measured by increase in ear thickness 24 hours after antigen injection into pinna (10E-3); type: functional
Rattus norvegicus [36] = assay: Compound was tested in vivo for antiinflammatory activity against chronic adjuvant arthritic rat by therapeutic percentage inhibition 1 degree paw after peroral administration of 3.3 mg/kg of dose; type: functional; settings: route oral
Rattus norvegicus [37] = assay: Compound was tested in vivo for antiinflammatory activity against chronic adjuvant arthritic rat by therapeutic percentage inhibition 1 degree paw after peroral administration of 30 mg/kg of dose; type: functional
Rattus norvegicus [38] = assay: Compound was tested in vivo for antiinflammatory activity against chronic adjuvant arthritic rat by therapeutic percentage inhibition 2 degree paw after peroral administration of 10 mg/kg of dose; type: functional; settings: route oral
Rattus norvegicus [39] = assay: Compound was tested in vivo for antiinflammatory activity against chronic adjuvant arthritic rat by therapeutic percentage inhibition 2 degree paw after peroral administration of 3.3 mg/kg of dose; type: functional; settings: route oral
Rattus norvegicus [40] = assay: Compound was tested in vivo for antiinflammatory activity against chronic adjuvant arthritic rat by therapeutic percentage inhibition 1 degree paw after peroral administration of 10 mg/kg of dose; type: functional; settings: route oral
Rattus norvegicus [41] = assay: Compound was tested in vivo against chronic adjuvant arthritic rat by therapeutic inhibition 2 degree paw. Relative potency with respect to (8-Benzyl-5-hydroxy-1,3-dimethyl-6-propyl-1H,8H-1,3,4b,8,9-pentaaza-fluorene-2,4,7-trione); type: functional
Rattus norvegicus [42] = assay: Compound was tested for intestinal Ulcerogenic effect in rats at a dose of 300 mg/kg; type: functional; in short: as §1
Rattus norvegicus [43] = assay: Compound was tested for intestinal Ulcerogenic effect in rats, activity expressed as ulcer incidence at a dose of 300 mg/kg; type: functional; in short: as §1
Rattus norvegicus [44] = assay: Compound was tested for intestinal Ulcerogenic effect in rats, activity expressed as lesion score at a dose of 300 mg/kg; type: functional; in short: as §1

CC(C)=CCc1c(O)n(Cc2ccc(F)cc2)c2nc3c(c(=O)n(C)c(=O)n3C)n2c1=O
DTH (Rattus norvegicus [1]): 47.3 10e-3mm
Lesion length (Rattus norvegicus [2]): 0 mm rat-1
Lesion length (Rattus norvegicus [3]): 0 mm rat-1
Ulcer incidence (Rattus norvegicus [4]): 0 number/group
Ulcer incidence (Rattus norvegicus [5]): 0 number/group
Ulcer incidence (Rattus norvegicus [6]): 0 number/group
Ulcer incidence (Rattus norvegicus [7]): 0 number/group
Ulcer incidence (Rattus norvegicus [8]): 2 number/group
Relative potency (Rattus norvegicus [9]): 1.1
inhibition in vivo at 18 mg/kg (Rattus norvegicus [10]): 39%
Length (Rattus norvegicus [11]): 0.1 mm rat-1
Length (Rattus norvegicus [12]): 3 mm rat-1

CC(C)=CCc1c(O)n(Cc2ccccc2)c2nc3c(c(=O)n(C)c(=O)n3C)n2c1=O
concentration at 0.25 h [13]: 95100 ng/mL
concentration at 0.5 h [14]: 78600 ng/mL
concentration at 12 h [15]: 10600 ng/mL
concentration at 6 h [16]: 35100 ng/mL
concentration at 0.25 h [17]: 2400 ng/mL
concentration at 0.5 h [18]: 10800 ng/mL
concentration at 6 h [19]: 37000 ng/mL
concentration at 12 h [20]: 26700 ng/mL
DTH (Rattus norvegicus [21]): 0.0582 mm
Inhibition (Rattus norvegicus [22]): 0%

CCCc1c(O)n(Cc2ccc(F)cc2)c2nc3c(c(=O)n(C)c(=O)n3C)n2c1=O
concentration at 0.25 h [23]: 140000 ng/mL
concentration at 0.5 h [24]: 107000 ng/mL
concentration at 12 h [25]: 88300 ng/mL
concentration at 1 h [26]: 107000 ng/mL
concentration at 2 h [27]: 128000 ng/mL
concentration at 4 h [28]: 72400 ng/mL
concentration at 6 h [29]: 78300 ng/mL
concentration at 0.25 h [30]: 20000 ng/mL
concentration at 0.5 h [31]: 45100 ng/mL
concentration at 12 h [32]: 35900 ng/mL
concentration at 4 h [33]: 41800 ng/mL
concentration at 6 h [34]: 21000 ng/mL
DTH (Rattus norvegicus [35]): 34.1 10e-3mm
inhibition in vivo at 3.3 mg/kg (Rattus norvegicus [36]): 7%
inhibition in vivo at 30 mg/kg (Rattus norvegicus [37]; Rattus norvegicus, po): 47%
Inhibition (Rattus norvegicus [37]; route oral, 30 mg/kg): 47%
inhibition in vivo at 10 mg/kg (Rattus norvegicus [38]): 38%
inhibition in vivo at 3.3 mg/kg (Rattus norvegicus [39]): 30%
inhibition in vivo at 10 mg/kg (Rattus norvegicus [40]): 27%
Relative potency (Rattus norvegicus [41]): 0.9
Ulcer incidence (Rattus norvegicus [42]): 0 number/group
Ulcer incidence (Rattus norvegicus [43]): 0 number/group
Lesion score (Rattus norvegicus [44]): 0 mm rat-1

Source: ChEMBL document CHEMBL1123282, “Antiinflammatory activity of substituted 6-hydroxypyrimido[2,1-f]purine-2,4,8(1H,3H,9H)-triones. Atypical nonsteroidal antiinflammatory agents” (J Med Chem, 1986)
